Published values of several laboratories.
Lines come from different studies, so protocols differ.
Cell line: MCF-10A
Read-out: cell growth or viability

| Structure (SMILES) | technique | time | IC50 [µM] |
| --- | --- | --- | --- |
| CC(=O)O[C@H]1C(=O)[C@@]2(C)[C@H]([C@H](OC(=O)c3ccccc3)[C@]3(O)C[C@H](OC(=O)[C@H](O)[C@@H](NC(=O)c4ccccc4)c4ccccc4)C(C)=C1C3(C)C)[C@]1(OC(C)=O)CO[C@@H]1C[C@@H]2O | MTT | 48 h | > 100 |
| CCOC(=O)c1c(C)nc2ccc(-c3ccc(F)cc3)cc2c1O | MTT | 48 h | > 100 |
| COc1ccc(C(=O)N/N=C/c2cn(S(=O)(=O)c3ccc(C)cc3)c3ccccc23)cc1 | MTT | 48 h | > 50 |
| CN(C)C(=S)[N-]N=C(c1ccccn1)c1ccccn1.[O]=[V+]=[O] | MTT | 48 h | 19.2 |
| CCOC(=O)c1c(C)nc2ccc(-c3ccc(OCc4ccccc4)c(F)c3)cc2c1O | MTT | 48 h | > 100 |
| Cc1ccc(S(=O)(=O)n2cc(/C=N/NC(=O)c3cccc4ccccc34)c3ccccc32)cc1 | MTT | 48 h | > 50 |
| CCOC(=O)c1c(C)nc2ccc(-c3ccc(F)c(F)c3)cc2c1O | MTT | 48 h | > 100 |
| CO[C@H]1[C@H](O[C@H]([C@H]2O[C@@H](n3ccc(=O)[nH]c3=O)[C@H](O)[C@@H]2O)[C@H](NCCCNC(=O)[C@@H](NC(=O)[C@@H](NC(=O)N[C@H](C(=O)O)C(C)C)[C@@H]2CCN=C(N)N2)[C@@H](OC(=O)CCCCCCCCCCCCN(O)C(=N)N)C(C)C)C(=O)O)O[C@H](CN)[C@H]1O | WST-1 |  | > 35 |
| Cc1ccc(S(=O)(=O)n2cc(/C=N/NC(=O)c3ccc(C)c(F)c3)c3ccccc32)cc1 | MTT | 48 h | > 50 |
| CC(C)Cc1ccc([C@H](C)C(=O)O)cc1 | SRB | 72 h | 435 |
| CO[C@H]1[C@H](O[C@H]([C@H]2O[C@@H](n3ccc(=O)[nH]c3=O)[C@H](O)[C@@H]2O)[C@H](NCCCNC(=O)[C@@H](NC(=O)[C@@H](NC(=O)N[C@H](C(=O)O)C(C)C)[C@@H]2CCN=C(N)N2)[C@@H](O)C(C)C)C(=O)O)O[C@H](CN)[C@H]1O | WST-1 |  | > 35 |
